Test results as given in ChEMBL document CHEMBL3808340, “Development of Novel 1,2,3,4-Tetrahydroquinoline Scaffolds as Potent NF-κB Inhibitors and Cytotoxic Agents” (ACS Med Chem Lett, 2016).

What was measured:
RAW264.7 = test: Inhibition of LPS-induced NFkappaB (unknown origin) transcriptional activity expressed in mouse RAW264.7 cells at 100 uM incubated for 16 hrs by SEAP based reporter gene assay relative to control; format: cell-based
NCI-H23 = test: Cytotoxicity against human NCI-H23 cells after 72 hrs by sulforhodamine B assay; format: functional; conditions: NCI-H23, 72 h
Procedure, shortened: (§1)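 Sulforhodamine B staining following the NCI (USA) protocol was used to estimate cell number indirectly in six human cancer lines. GI50 is the concentration giving a 50% decrease in net cell growth, reported as the mean of three experiments.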

ACHN = test: Cytotoxicity against human ACHN cells after 72 hrs by sulforhodamine B assay; format: functional; procedure, shortened: as §1
MDA-MB-231 = test: Cytotoxicity against human MDA-MB-231 cells after 72 hrs by sulforhodamine B assay; format: functional; conditions: MDA-MB-231, 72 h; procedure, shortened: as §1
[1] = Cytotoxicity against human HCT15 cells after 72 hrs by sulforhodamine B assay; format: functional; conditions: HCT-15, 72 h; procedure, shortened: as §1
[2] = Cytotoxicity against human NUGC3 cells after 72 hrs by sulforhodamine B assay; format: functional; conditions: NUGC-3, 72 h; procedure, shortened: as §1
Homo sapiens [3] = species on record: Homo sapiens; test: Potency index, ratio of PDTC IC50 to compound IC50 for LPS-induced NFkappaB (unknown origin) transcriptional activity expressed in mouse RAW264.7 cells; format: cell-based
[4] = Cytotoxicity against human PC3 cells after 72 hrs by sulforhodamine B assay; format: functional; conditions: PC-3, 72 h; procedure, shortened: as §1
[5] = Inhibition of LPS-induced NFkappaB (unknown origin) transcriptional activity expressed in mouse RAW264.7 cells incubated for 16 hrs by SEAP based reporter gene assay; format: cell-based; conditions: RAW264.7, 16 h
Homo sapiens [6] = species on record: Homo sapiens; test: Potency index, ratio of KL-1156 IC50 to compound IC50 for LPS-induced NFkappaB (unknown origin) transcriptional activity expressed in mouse RAW264.7 cells; format: cell-based

Structure (SMILES)	inhibition (RAW264.7) [%]	GI50 (NCI-H23) [µM]	GI50 (ACHN) [µM]	GI50 (MDA-MB-231) [µM]	GI50 [1] [µM]	GI50 [2] [µM]	Ratio IC50 (Homo sapiens [3])	GI50 [4] [µM]	IC50 [5] [µM]	Ratio IC50 (Homo sapiens [6])
O=C(Nc1ccccc1C(F)(F)F)C1CCc2ccccc2N1C(=O)c1ccccc1Cl (stereo not given)	82	2.15	3.9	2.53	4.22	2.73	41	5.14	0.9	58
O=C(Nc1ccccc1C(F)(F)F)C1CCc2ccccc2N1C(=O)c1cccc(Cl)c1 (stereo not given)	90	0.292	0.526	0.288	0.797	0.754	53	0.729	0.7	75
CCCC(=O)N1c2ccccc2CCC1C(=O)Nc1ccccc1C(F)(F)F (stereo not given)	51	> 70	> 70	> 70	> 70	> 70	–	> 70	95	–
CCCCCCCCC(=O)N1c2ccccc2CCC1C(=O)Nc1ccccc1C(F)(F)F (stereo not given)	63	4.22	8.33	3.35	7.7	6.18	–	4.32	27	–
O=C(Nc1cc(C(F)(F)F)cc(C(F)(F)F)c1)C1CCc2ccccc2N1C(=O)c1ccccc1 (stereo not given)	66	2.13	2.92	2.43	3.54	1.68	–	3.5	29	–
O=C(Nc1cc(C(F)(F)F)cc(C(F)(F)F)c1)C1CCc2ccccc2N1C(=O)c1ccc(Cl)cc1 (stereo not given)	92	0.889	2.57	2	2.22	1.66	–	4.23	20	–
O=C(Nc1ccccc1O)C1CCc2ccccc2N1 (stereo not given)	57	2.23	3.99	5.26	5.61	2.68	–	4.31	83	–
COc1ccc(NC(=O)C2CCc3ccccc3N2)cc1 (stereo not given)	> 100	55.7	38	51.4	50.2	51.9	–	56.9	34	–
O=C(Nc1ccccc1C(F)(F)F)C1CCc2ccccc2N1 (stereo not given)	> 100	56.8	57.6	45.5	40.4	39.3	–	53.3	26	–
O=C(Nc1ccccc1)C1CCc2ccccc2N1 (stereo not given)	85	97.1	72.9	108	109	59	–	110	60	–
O=C(Nc1cc(C(F)(F)F)cc(C(F)(F)F)c1)C1CCc2ccccc2N1C(=O)c1cccc(Cl)c1 (stereo not given)	68	0.42	0.813	1.19	0.625	0.56	–	1.05	27	–
O=C(Nc1ccccc1C(F)(F)F)C1CCc2ccccc2N1C(=O)c1ccc(Cl)cc1 (stereo not given)	92	0.307	0.824	0.533	0.839	0.551	13	0.786	2.7	19
CCCCCCCCC(=O)N1c2ccccc2CCC1C(=O)Nc1cc(C(F)(F)F)cc(C(F)(F)F)c1 (stereo not given)	58	3.23	4.52	7.53	4.97	2.23	–	7.43	51	–
O=C(Nc1cc(C(F)(F)F)cc(C(F)(F)F)c1)C1CCc2ccccc2N1 (stereo not given)	> 100	8.41	8.19	8.27	8.7	8.76	–	8.12	26	–
O=C(Nc1ccccc1O)C1CCc2ccccc2N1C(=O)c1ccc(Cl)cc1 (stereo not given)	82	19.2	19.6	19.6	20.2	13.4	–	25.1	20	–
CCCC(=O)N1c2ccccc2CCC1C(=O)Nc1cc(C(F)(F)F)cc(C(F)(F)F)c1 (stereo not given)	88	15	13.9	15.2	21.9	14.4	–	18.6	20	–
O=C(Nc1ccccc1O)C1CCc2ccccc2N1C(=O)c1ccccc1 (stereo not given)	> 100	3.49	4.26	4.21	3.83	3.78	26	5.69	1.4	37
CC(=O)N1c2ccccc2CCC1C(=O)Nc1cc(C(F)(F)F)cc(C(F)(F)F)c1 (stereo not given)	85	> 70	> 70	> 70	> 70	> 70	–	> 70	23	–
CCC(=O)N1c2ccccc2CCC1C(=O)Nc1cc(C(F)(F)F)cc(C(F)(F)F)c1 (stereo not given)	91	7.82	7.72	7.28	7.62	7.22	–	8.54	20	–
